These results are taken from ChEMBL document CHEMBL4513216, “Probing the Open Global Health Chemical Diversity Library for Multistage-Active Starting Points for Next-Generation Antimalarials” (ACS Infect Dis, 2020).

The structures appear in SMILES notation.

A short description of this series: Toxicity liver stage against HepG2, at 10uM. The conditions noted are these: human, HepG2-A16-CD81EGFP cells; read-out: INHIBITION
More on the design: test concentration 10 uM, cell line HepG2-A16-CD81EGFP. The format is cell-based. The procedure, abridged: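 Uninfected HepG2-A16-CD81EGFP cells, 3 × 10^3 per well, 1536-well, plated on prespotted compound at 10 μM final, parasite-free screening media added to match infected plates; puromycin 10 μM positive, DMSO 0.5% negative; run in parallel with 48 h PbLuc assay at 37 °C, 5% CO2; viability by CellTiter-Glo luminescence, normalized to controls.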
`Cn1c2c(c(=O)c3ccccc31)CCC(C)(C)O2`: the cytotoxicity at 10 µM amounted to 2.76%.
For the compound `Cc1cccc(-c2noc([C@@H]3C[C@@H](O)CN3CC3CCCCC3)n2)c1`, the cytotoxicity at 10 µM was found to be 6.41%.
For the compound `CCN1C(=O)COC[C@@H]1[C@H](O)c1ccc(NC(=O)COC)cc1`, the cytotoxicity at 10 µM was 1.73%.
Turning to `FC(F)(F)Oc1ccc(-c2c[nH]c([C@@H]3COCCN3)n2)cc1`, the cytotoxicity at 10 µM was -8.64%.
As for `COc1ccc(S(=O)(=O)N2CCOC[C@H](Oc3cnccn3)C2)cc1`, the cytotoxicity at 10 µM amounted to 10.4%.
For `COc1ccccc1NC(=O)Cn1c(=O)nc(N)c2cc(C)sc21`, the cytotoxicity at 10 µM came to 3.45%.
As to `COc1cccc2c1ccn2CC(=O)Nc1nc[nH]n1`, the cytotoxicity at 10 µM is -0.297%.
Regarding `CCS(=O)(=O)NCCNc1cc(-n2cccc2)ncn1`, the cytotoxicity at 10 µM was -3.5%.
For the compound `O=C(Cc1cccs1)NCC1COCc2c(-c3ccoc3)nnn2C1` (configuration not stated), the cytotoxicity at 10 µM was found to be 19%.
Turning to `COc1ncccc1CN1CC[C@H]2O[C@@H](c3nnc(C)o3)CC[C@H]21`, the cytotoxicity at 10 µM was 9.6%.
The result for `CN1CCN(c2ncnc3c2CCN(Cc2nccn2C)CC3)CC1` reads -130%; that for `Cc1ncnc2c1CCN(C(=O)c1cnccn1)CC2`, -5.19%; that for `O=C(c1cocn1)N1CCC[C@]2(C[C@@H](Oc3ncccc3F)CO2)C1`, 6.21%.
`COC(=O)C(C)NC(=O)CSCc1nc(O)c2cc(C(C)C)sc2n1` (configuration not stated): the cytotoxicity at 10 µM was 10.2%.
With `O=c1ccc(-c2cccs2)nn1CN1CCN(c2ccccn2)CC1`, the cytotoxicity at 10 µM is -0.383%.
For the compound `Nc1ncccc1C(=O)NCc1ccc(Br)cc1`, the cytotoxicity at 10 µM worked out at 35.7%.
As for `O=C(NCCc1ccccn1)c1[nH]nc2c1CCCC2`, the cytotoxicity at 10 µM was 8.41%.
On to `COc1cccc(Cn2cc(N3C(=O)CCC3=O)cn2)c1`, for which the cytotoxicity at 10 µM was -2.75%.
Then `Cc1ccc(-c2nc(C3CCN(C(=O)c4ccn(C)n4)CC3)no2)cn1`, with -2.81%; and `COc1cc(CCC(=O)N2CCC(c3cc4ncccc4[nH]3)CC2)on1`, with 3.78%; and `O=S(=O)(c1cccs1)N1CCCC(c2nccs2)C1` (configuration not stated), with -15%.
Regarding `c1nc2c(c(N3CCOC(Cn4cncn4)C3)n1)CCC2` (configuration not stated), the cytotoxicity at 10 µM was 14.5%.
With `CCc1ccc(C(=O)N(c2cccnc2)C(C)C)cc1S(C)(=O)=O`, the cytotoxicity at 10 µM was 2.62%.
As to `COc1ccccc1C(C)NC(=O)N1CCN(Cc2ccc(Br)s2)CC1` (configuration not stated), the cytotoxicity at 10 µM came to 10.5%.
In the case of `CCOc1ccccc1NC(=O)NCc1ccoc1`, the cytotoxicity at 10 µM was -0.335%.
Consider `CC(C)c1cc(NC(=O)Cn2cnc3ccccc3c2=O)[nH]n1`, for which the cytotoxicity at 10 µM is -168%.
In the case of `CCc1cc(=O)[nH]c(-c2ccc(NC(CO)CC(C)C)nc2)n1` (configuration not stated), the cytotoxicity at 10 µM is -146%.
Then `O=C(NCCCn1ccccc1=O)c1cnc(-c2ccsc2)s1`, with 0.956%; and `CCc1nc(CC)n(CC(=O)N(C)CC(F)(F)F)n1`, with 2.19%.
Turning to `Cc1cnn(CCC(=O)NCc2ccc(N(C)C)c(C)c2)c1`, the cytotoxicity at 10 µM was -3.03%.
Take `CC(CNC(=O)c1cccnc1)Oc1ccc(F)cc1` (configuration not stated): the cytotoxicity at 10 µM is -6.98%.
In the case of `CC(c1ccc(S(C)(=O)=O)cc1)N(C)C(=O)c1ccccc1I` (configuration not stated), the cytotoxicity at 10 µM was 11.1%.
On to `COc1ccc(CN(C(=O)C(C)C)c2cnn(C)c2)c(OC)c1`, for which the cytotoxicity at 10 µM was determined as 3.2%.
The result for `Cc1cc(C(=O)NC2(C#N)CCCC2)c(C)n1-c1cccnc1` reads -3.15%; that for `Cc1c(Br)cccc1C(=O)NCc1cnn(C)c1`, 3.15%; that for `Fc1cc(CN2CCOC3(CCOCC3)C2)ccc1Cl`, -4.57%.
In the case of `CN(C(=O)COc1ccc(-c2noc(C3CCCO3)n2)cc1)C1CC1` (configuration not stated), the cytotoxicity at 10 µM is -6.79%.
In the case of `Cc1ccc(C(=O)NCc2ccccc2S(=O)(=O)N(C)CCO)cc1F`, the cytotoxicity at 10 µM was -3.04%.
Regarding `Cc1nc(C)n(CC2CCCN(CCCS(=O)(=O)N(C)C)C2)n1` (configuration not stated), the cytotoxicity at 10 µM was -3.15%.
`CN(C)C(=O)Cn1cc(C(=O)NCCc2ccc(Cl)cc2Cl)nn1`: the cytotoxicity at 10 µM is -2.35%.
On to `CN(CC(=O)NC1CC1)S(=O)(=O)c1ccc(F)cc1Cl`, for which the cytotoxicity at 10 µM was -8.06%.
On to `O=C(NCc1ccc(OCC2CC2)nc1)Nc1c(F)cccc1F`, for which the cytotoxicity at 10 µM was 9.47%.
For the compound `Cc1nc(NC(=O)COCC2CC2)ccc1Br`, the cytotoxicity at 10 µM is -1.51%.
On to `CS(=O)(=O)NCCCSCc1cccc2cccnc12`, for which the cytotoxicity at 10 µM worked out at 3.53%.
`CCN(Cc1ccoc1)C(=O)C1CN(C(=O)OC(C)(C)C)C1`: the cytotoxicity at 10 µM was -0.743%.
The result for `CCc1cccc(OCC(=O)NC(C)c2nnc3n2CCC3)c1` (configuration not stated) reads -3.78%; that for `COCCC1(CNC(=O)NCC2CCCN(C)C2)CCCC1` (configuration not stated), 0.131%.
The result for `CC1CCN(C(=O)CSCc2noc(C(C)C)n2)CC1` reads 1.4%.
Then `CC(=O)Nc1cc(C(=O)N2CCOCC2c2ccc(C)o2)ccc1F` (configuration not stated), with -3.08%.
In the case of `CCOCCOC(C)C(=O)NCc1cn2cc(Br)ccc2n1` (configuration not stated), the cytotoxicity at 10 µM was -6.83%.
On to `O=C(NCc1ccc(OCC2CC2)nc1)c1c(F)cccc1F`, for which the cytotoxicity at 10 µM came to 1.49%.
Consider `CN(CCO)Cc1cc(Cl)ccc1OCC(O)CN1CCCCCC1` (configuration not stated), for which the cytotoxicity at 10 µM is -5.09%.
With `CCOc1ccccc1-n1c(C2CCC2)n[nH]c1=O`, the cytotoxicity at 10 µM was 4.18%.
Then `OC1(CNCCc2nc(Cc3ccccc3)no2)CNCCOC1` (configuration not stated), with 4.43%; and `CCC[C@H]1CN(S(C)(=O)=O)C[C@@H]1NC(=O)Cc1ccc(OC)cc1`, with 1.85%; and `CCN(CC)CCC(=O)NCc1cc2n(n1)CCN(C(=O)N(C)C)C2`, with -6.72%.
Then `CN(C)C(C(=O)NCCn1cccc1)c1cccc(F)c1` (configuration not stated), with -1.23%.
For the compound `O=c1cc(N2CCc3ccccc3C2)cnn1CCC1CCOC1` (configuration not stated), the cytotoxicity at 10 µM is -1.19%.
In the case of `CN(Cc1cc2cc(F)ccc2[nH]1)C(=O)C1CC(=O)N(C2CC2)C1` (configuration not stated), the cytotoxicity at 10 µM came to 0.0448%.
In the case of `O=C1CCCCCN1Cc1nc(C2(c3ccc(F)cc3)CCOC2)no1` (configuration not stated), the cytotoxicity at 10 µM was determined as 21.1%.
As for `COCCN1CC(Nc2nc(C(C)C)nc3c2cnn3C)CC1=O` (configuration not stated), the cytotoxicity at 10 µM is -1.52%.
Consider `CN1CCCC(CCC(=O)NCCc2nnc(N)s2)C1` (configuration not stated), for which the cytotoxicity at 10 µM is -146%.
Turning to `O=c1n(CC2CCCO2)nc(CC2CCNCC2)n1-c1ccccc1` (configuration not stated), the cytotoxicity at 10 µM is -3.49%.
In the case of `CCOCCC(=O)N(C)CC1Cc2ccccc2CN1C` (configuration not stated), the cytotoxicity at 10 µM was -8.77%.
As for `Cc1cc(N(C)Cc2snnc2C)nc(-c2cccnc2)n1`, the cytotoxicity at 10 µM is 2.43%.
Then `COc1cccc(-c2noc(-c3ccc(NCC(C)O)nc3)n2)c1OC` (configuration not stated), with -5.82%.
The result for `Cc1cc(C(=O)N2CC[C@H](N3CCN(C)CC3)[C@H](CCCO)C2)n(C)n1` reads -12.4%; that for `CNc1nc(C(=O)NCc2cccnc2N(C)C)cs1`, -7.57%; that for `Cc1cccc2[nH]c(C3CCN(C(=O)c4cnc(O)cc4O)CC3)nc12`, 3.09%.
Regarding `OC1(CNCc2csc(-c3ncccn3)n2)CCCNC1` (configuration not stated), the cytotoxicity at 10 µM is -10.7%.
For `COc1cccc(N2CCN(Cc3ncc[nH]3)CC2=O)c1`, the cytotoxicity at 10 µM is -5.73%.
Regarding `Cc1cc(C)nc(CCNC(=O)[C@H]2CNC[C@@H](C(=O)N3CCCC3)C2)n1`, the cytotoxicity at 10 µM is -20.9%.
Then `COc1ccc(NC(=O)CCC2CCCN(Cc3ncon3)C2)cc1Cl` (configuration not stated), with -6.12%; and `CNC(=O)c1ccc(C2CN(C(=O)COC)CCO2)nc1` (configuration not stated), with 3.25%; and `CCn1c(C(=O)N2CCCN(CC(N)=O)CC2)cc2ccccc21`, with -4.77%.
With `Cc1ccccc1NC1CCN(C(=O)CCc2ccco2)CC1`, the cytotoxicity at 10 µM is -16.2%.
`O=C(NCC1CCOC1)c1ccc(-c2ccccc2)[nH]c1=O` (configuration not stated): the cytotoxicity at 10 µM is -18.3%.
As to `O=C(NCCc1ccccc1)NCC(O)c1cccc(F)c1` (configuration not stated), the cytotoxicity at 10 µM was -7.24%.
As for `COc1cccc(CC(=O)N2CCCC(c3nncn3C)C2)c1` (configuration not stated), the cytotoxicity at 10 µM is -20.2%.
As to `Cc1nc(C(C)(C)C)sc1C(=O)NCCNc1ncccc1C#N`, the cytotoxicity at 10 µM was -15.8%.
As to `CC(NC(=O)COCC(F)(F)F)c1nnc2n1CCCCC2` (configuration not stated), the cytotoxicity at 10 µM was -12.3%.
In the case of `CCN(Cc1cccc2c1OCO2)C(=O)NCc1ccccn1`, the cytotoxicity at 10 µM came out at 1.48%.
Regarding `CCCc1nc(CN2CCN(C(C)c3nc(C4CC4)no3)CC2)no1` (configuration not stated), the cytotoxicity at 10 µM is -8.14%.
`Cc1nc(CN2CCCN(C(=O)c3sccc3C#N)CC2)cs1`: the cytotoxicity at 10 µM was -7.98%.
As to `Cc1nc(CN(C)CC2CCCN2c2cccnn2)oc1C` (configuration not stated), the cytotoxicity at 10 µM is -4.25%.
The result for `CC(Cn1cccn1)NCc1csc(-c2cccs2)n1` (configuration not stated) reads -8.85%; that for `O=C1COC2(CCN(Cc3ccncc3)CC2)CN1c1ccccc1`, -126%; that for `COc1ccc2c(c1)C1(CCN(Cc3cccnc3)CC1)N(C)CC2`, -161%.
The result for `Cc1ccc(CN2CCO[C@@H]3C[C@@H](C(=O)NC(C)C)C[C@H]32)o1` reads 6.1%.
Take `O=C(c1ccco1)N1CCO[C@@H]2CN(c3ccccn3)CC[C@@H]2C1`: the cytotoxicity at 10 µM turned out to be 9.43%.
With `COc1cc(CNC(C)Cn2ccnc2)cc2c1OCO2` (configuration not stated), the cytotoxicity at 10 µM amounted to 2.67%.
`Cc1cccc(CN2CCc3ncnc(C4CC4)c3CC2)n1`: the cytotoxicity at 10 µM is -158%.
In the case of `Cc1cccc(CN2C(=O)CCC23CCN(c2ncc(F)cn2)CC3)n1`, the cytotoxicity at 10 µM worked out at 9.11%.
As for `Cn1cc(-c2nc3c(cc2C(=O)O)CCN(C(=O)C2CC2)CC3)cn1`, the cytotoxicity at 10 µM was determined as 17.9%.
Consider `CCn1ncc2c1CN(C(=O)Cc1cccs1)CC2COC` (configuration not stated), for which the cytotoxicity at 10 µM came to 4.7%.
Take `CC(C)OC(=O)N1C[C@@H]2CC[C@H]1CN(C(=O)c1ccccn1)C2`: the cytotoxicity at 10 µM was found to be 0.502%.
Then `CNC(=O)[C@H]1C[C@H]2CN(C(=O)Nc3ccccc3)C[C@@H]1O2`, with 1.91%.
